Test results reported in ChEMBL document CHEMBL2375271, “Antiproliferative Homoisoflavonoids and Bufatrienolides from Urginea depressa” (J Nat Prod, 2013).
pIC50: −log10 of the molar value.

Legend:
[1] = Cytotoxicity against human H522-T1 cells assessed as growth inhibition after 96 hrs by CellTiter-Glo luminescence assay; type: functional, cell-based; conditions: H522-T1, 96 h
In short: (§1)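 Antiproliferative activity was determined against the A2058 melanoma and H522-T1 lung cancer cell lines.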

A2780 [2] = assay: Cytotoxicity against human A2780 cells assessed as growth inhibition; type: functional, cell-based
In short: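 Drug-sensitive A2780 human ovarian cancer cell line; antiproliferative activity determined per a previously described protocol.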

A2058 [3] = assay: Cytotoxicity against human A2058 cells assessed as growth inhibition after 96 hrs by CellTiter-Glo luminescence assay; type: functional, cell-based; conditions: A2058, 96 h; in short: as §1
A2058 [4] = assay: Selectivity ratio of IC50 for human A2780 cells to IC50 for human A2058 cells; type: functional
A2780 [5] = assay: Selectivity ratio of IC50 for human A2780 cells to IC50 for human H522-T1 cells; type: functional

Structure (SMILES)	pIC50 [1]	pIC50 (A2780 [2])	pIC50 (A2058 [3])	Ratio IC50 (A2058 [4])	Ratio IC50 (A2780 [5])
COc1ccc(C[C@H]2COc3cc(O)cc(O)c3C2=O)cc1	< 5.00	4.64	< 5.00	–	–
C[C@]12CC[C@H]3[C@@H](CCC4=C[C@@H](O[C@@H]5O[C@H](CO)[C@@H](O)[C@H](O)[C@H]5O)CC[C@@]43C=O)[C@@]1(O)CC[C@@H]2c1ccc(=O)oc1	7.47	7.62	7.32	–	–
CC(=O)O[C@@H]1C[C@]2(O)[C@@H]3CCC4=C[C@@H](O[C@@H]5O[C@H](CO)[C@@H](O)[C@H](O)[C@H]5O)CC[C@]4(C=O)[C@H]3CC[C@]2(C)[C@H]1c1ccc(=O)oc1	7.36	7.96	7.22	–	–
C[C@@H]1O[C@@H](O[C@H]2[C@@H](O)[C@H](O[C@@H]3C=C4CC[C@@H]5[C@H](CC[C@]6(C)[C@@H](c7ccc(=O)oc7)CC[C@]56O)[C@@]4(C)CC3)O[C@@H](C)[C@@H]2O[C@@H]2O[C@H](CO)[C@@H](O)[C@H](O)[C@H]2O)[C@H](O)[C@H](O)[C@H]1O	6.96	6.95	6.74	–	–
C[C@@H]1O[C@@H](O[C@H]2[C@@H](O)[C@H](O[C@@H]3C=C4CC[C@@H]5[C@H](CC[C@]6(C)[C@@H](c7ccc(=O)oc7)CC[C@]56O)[C@@]4(C=O)CC3)O[C@@H](C)[C@@H]2O[C@@H]2O[C@H](CO)[C@@H](O)[C@H](O)[C@H]2O)[C@H](O)[C@H](O)[C@H]1O	7.29	7.39	7.12	–	–
COc1ccc(C[C@@]2(O)COc3cc(OC)c(OC)c(OC)c3C2=O)cc1	7.15	6.49	7.17	5	5
COc1cc2c(c(OC)c1OC)C(=O)[C@@](O)(Cc1ccc(O)cc1)CO2	5.17	5.47	< 5.00	–	–
COc1ccc(C[C@H]2COc3cc(OC)c(OC)c(OC)c3C2=O)cc1	6.13	5.87	6.16	–	–
COc1cc2c(c(OC)c1OC)C(=O)[C@@](O)(Cc1ccc3c(c1)OCO3)CO2 [URGINEANIN D]	6.37	6.46	6.42	–	–
COc1cc2c(c(OC)c1OC)C(=O)[C@@H](Cc1ccc3c(c1)OCO3)CO2 [URGINEANIN E]	< 5.00	5.84	< 5.00	–	–
CC[C@]1(O)C[C@@H]2CN(CCc3c([nH]c4ccccc34)[C@@](C(=O)OC)(c3cc4c(cc3OC)N(C)[C@H]3[C@@](O)(C(=O)OC)[C@H](OC(C)=O)[C@]5(CC)C=CCN6CC[C@]43[C@@H]65)C2)C1 [VINBLASTINE]	8.28	–	8.43	–	–
